Data as given in ChEMBL document CHEMBL4819032, “Structure-based design of highly selective 2,4,5-trisubstituted pyrimidine CDK9 inhibitors as anti-cancer agents” (Eur J Med Chem, 2021).
Activity calls are given as the source filed them.

Legend:
CDK9/cyclin T1 = CDK9/cyclin T1 (Homo sapiens, UniProt P50750); assay: Inhibition of recombinant human full length CDK9/Cyclin T1 using KTFCGTPEYLAPEVRREPRILSEEEQEMFRDFDYIADWC as substrate incubated for 40 mins in presence of [gamma-33P]-ATP by scintillation counting method; type: protein-complex assay
CDK9/cyclin T1, sequence (O60563 whole entry): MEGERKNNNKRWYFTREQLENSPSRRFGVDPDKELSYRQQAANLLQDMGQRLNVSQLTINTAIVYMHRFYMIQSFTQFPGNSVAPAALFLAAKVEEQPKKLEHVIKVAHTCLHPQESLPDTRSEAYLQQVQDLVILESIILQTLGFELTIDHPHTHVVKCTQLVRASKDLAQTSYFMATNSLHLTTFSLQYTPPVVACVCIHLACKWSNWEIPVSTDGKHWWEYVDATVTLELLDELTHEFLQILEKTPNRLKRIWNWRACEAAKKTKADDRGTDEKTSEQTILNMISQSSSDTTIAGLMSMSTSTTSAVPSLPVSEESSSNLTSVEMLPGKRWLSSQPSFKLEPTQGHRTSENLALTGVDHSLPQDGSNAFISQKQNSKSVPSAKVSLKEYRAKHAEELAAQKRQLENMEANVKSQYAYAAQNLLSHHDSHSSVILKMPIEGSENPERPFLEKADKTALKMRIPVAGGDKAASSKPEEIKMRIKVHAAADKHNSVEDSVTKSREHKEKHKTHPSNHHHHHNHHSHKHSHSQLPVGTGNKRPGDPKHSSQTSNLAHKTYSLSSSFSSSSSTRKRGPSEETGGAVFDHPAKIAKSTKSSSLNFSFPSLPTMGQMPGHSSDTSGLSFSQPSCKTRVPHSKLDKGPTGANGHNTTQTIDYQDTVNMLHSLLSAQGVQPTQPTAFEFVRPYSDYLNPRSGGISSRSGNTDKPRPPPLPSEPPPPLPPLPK
CDK9/cyclin T1, sequence (P50750 whole entry): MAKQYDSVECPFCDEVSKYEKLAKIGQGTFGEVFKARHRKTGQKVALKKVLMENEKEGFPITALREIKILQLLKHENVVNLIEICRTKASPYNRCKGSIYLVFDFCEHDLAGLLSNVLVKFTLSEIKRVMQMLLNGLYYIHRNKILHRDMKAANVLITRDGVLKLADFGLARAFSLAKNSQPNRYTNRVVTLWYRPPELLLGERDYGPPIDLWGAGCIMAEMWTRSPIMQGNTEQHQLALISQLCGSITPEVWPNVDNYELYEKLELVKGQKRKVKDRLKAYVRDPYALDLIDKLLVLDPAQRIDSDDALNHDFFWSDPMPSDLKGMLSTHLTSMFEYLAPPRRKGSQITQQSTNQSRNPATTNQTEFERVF
Procedure, shortened: (§1)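 Radiometric kinase assay with ATP at each kinase's Km(app). IC50 values come from 10-point dose-response curves, and apparent Ki is calculated from IC50 and the kinase's Km(ATP).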

Homo sapiens = organism: Homo sapiens; assay: Selectivity index, ratio of Ki for inhibition of recombinant human full length CDK2/Cyclin A to Ki for inhibition of recombinant human full length CDK9/Cyclin T1
Procedure, shortened: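 Ratio of apparent Ki values for the two CDK/cyclin complexes. Each Ki is derived from an IC50 (10-point radiometric dose-response, ATP at Km(app)) using the kinase's Km(ATP). The selectivity index is defined as Ki(CDK2)/Ki(CDK9).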

HCT-116 [1] = assay: Growth inhibition of human HCT-116 cells after 48 hrs by MTT assay; type: functional
MCF7 = assay: Growth inhibition of human MCF7 cells after 48 hrs by MTT assay; type: functional
[2] = biological target: Cyclin-dependent kinase 1/cyclin B1 (Homo sapiens, UniProt P06493); assay: Inhibition of recombinant human full length CDK1/Cyclin B using histone H1 as substrate incubated for 40 mins in presence of [gamma-33P]-ATP by scintillation counting method; type: protein-complex assay; procedure, shortened: as §1
Cyclin-dependent kinase 1/cyclin B1, sequence (P06493 whole entry): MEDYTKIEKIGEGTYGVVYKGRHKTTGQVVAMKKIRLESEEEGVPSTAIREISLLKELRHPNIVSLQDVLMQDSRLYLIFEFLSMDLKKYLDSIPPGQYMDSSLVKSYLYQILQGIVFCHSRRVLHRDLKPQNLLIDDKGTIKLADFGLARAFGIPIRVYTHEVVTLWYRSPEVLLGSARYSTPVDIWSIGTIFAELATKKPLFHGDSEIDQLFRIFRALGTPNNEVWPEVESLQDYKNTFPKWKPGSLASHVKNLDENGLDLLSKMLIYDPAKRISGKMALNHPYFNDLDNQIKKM
Cyclin-dependent kinase 1/cyclin B1, sequence (P14635 whole entry, further chain): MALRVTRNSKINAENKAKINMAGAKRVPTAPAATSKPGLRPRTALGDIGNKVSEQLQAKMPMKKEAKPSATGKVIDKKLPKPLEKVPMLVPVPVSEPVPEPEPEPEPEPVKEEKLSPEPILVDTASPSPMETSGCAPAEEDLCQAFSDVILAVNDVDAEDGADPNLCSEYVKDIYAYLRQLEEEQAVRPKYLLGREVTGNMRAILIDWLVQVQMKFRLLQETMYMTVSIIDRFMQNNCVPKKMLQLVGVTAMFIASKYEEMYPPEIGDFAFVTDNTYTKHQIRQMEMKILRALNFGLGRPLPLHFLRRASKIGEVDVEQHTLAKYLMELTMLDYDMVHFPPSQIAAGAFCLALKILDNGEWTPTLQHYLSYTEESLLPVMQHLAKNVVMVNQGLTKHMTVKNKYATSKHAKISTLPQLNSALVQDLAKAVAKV

A2780 [3] = assay: Induction of apoptosis in human A2780 cells assessed as late apoptotic cells at 0.5 uM after 24 hrs by Annexin V-FITC/PI staining based flow cytometric analysis (reference value: 2.8%); type: functional
Procedure, shortened: (§2)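 A2780 cells cultured 24 h in medium alone or with varying inhibitor concentrations, then stained with FITC-annexin V/PI per kit protocol and analysed by flow cytometry. Run in triplicate and repeated at least twice; significance by one-way ANOVA, p < 0.01.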

A2780 [4] = assay: Induction of apoptosis in human A2780 cells assessed as early apoptotic cells at 1 uM after 24 hrs by Annexin V-FITC/PI staining based flow cytometric analysis (reference value: 1.6%); type: functional; procedure, shortened: as §2
A2780 [5] = assay: Induction of cell cycle arrest in human A2780 cells assessed as accumulation at S phase at 1 uM after 24 hrs by propidium iodide staining based flow cytometric analysis (reference value: 20%); type: functional
Procedure, shortened: (§3)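 4 × 10⁵ A2780 cells cultured 24 h in medium alone or with varying inhibitor concentrations, harvested into hypotonic fluorochrome solution (0.1% sodium citrate, 0.1% Triton X-100, propidium iodide, 100 ug/ml RNase A), and DNA content analysed by flow cytometry. Representative of three independent experiments.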

A2780 [6] = assay: Induction of cell cycle arrest in human A2780 cells assessed as accumulation at G2/M phase at 1 uM after 24 hrs by propidium iodide staining based flow cytometric analysis (reference value: 21.6%); type: functional; procedure, shortened: as §3
A2780 [7] = assay: Induction of cell cycle arrest in human A2780 cells assessed as accumulation at G1/G0 phase at 5 uM after 24 hrs by propidium iodide staining based flow cytometric analysis (reference value: 56.7%); type: functional; procedure, shortened: as §3
A2780 [8] = assay: Induction of cell cycle arrest in human A2780 cells assessed as accumulation at pre-G1 phase after 24 hrs by propidium iodide staining based flow cytometric analysis; type: functional; conditions: dose 0.5-5 µM; procedure, shortened: as §3
HCT-116 [9] = assay: Induction of apoptosis in human HCT-116 cells assessed as increase in cleaved-PARP protein expression at 0.5 to 5 uM after 24 hrs by Western blot analysis; type: functional, cell-based; conditions: dose 0.5-5 µM

SMILES: CNc1nc(C)c(-c2nc(Nc3cccc(N4CCN5CCC4CC5)c3)ncc2C)s1
- Ki (CDK9/cyclin T1): 10 nM
- Ratio Ki (Homo sapiens): 125
- GI50 (HCT-116 [1]): 1070 nM
- GI50 (MCF7): 1340 nM
- Ki [2]: 1170 nM
- Activity (A2780 [3]): 6.2%
- Activity (A2780 [4]): 9.3%
- Activity (A2780 [5]): 7.6%
- Activity (A2780 [6]): 34.2%
- Activity (A2780 [7]): 31.5%
- Activity (A2780 [8]): Dose-Dependent Effect
- Activity (HCT-116 [9]): Active
